# From ChEMBL document CHEMBL2021785, “Compounds of Alpinia katsumadai as potential efflux inhibitors in Mycobacterium smegmatis” (2012)
# Activity calls are given as the source filed them. The rule behind the calls is not given here.
# Tests used:
# [1] = tested on: Mycolicibacterium smegmatis; assay: Antibacterial activity against Mycobacterium smegmatis mc2 155 after 72 hrs by MTT assay; format: functional; conditions: str. MC2 155, 72 h
# Method in brief: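 Broth dilution in Mueller-Hinton broth; compounds dissolved in DMSO, two-fold serial dilutions; inoculum adjusted to McFarland 0.5 and diluted to final 5 × 10^5 cfu/mL; cells pre-grown on Columbia blood agar with 5% horse blood, 37 °C, 72 h. Plates incubated 37 °C for 72 h; MIC read after MTT as lowest concentration inhibiting growth.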
# [2] = tested on: Mycolicibacterium smegmatis MC2 155; assay: Inhibition of Multidrug resistance efflux pump in Mycobacterium smegmatis mc2 155 assessed as modulation of EtBr-mediated antibacterial activity measuring ratio of EtBr MIC to EtBr and compound MIC at 2 mg/L after 72 hrs by MTT assay
# Method in brief: (§1)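 Checkerboard-type modulation by broth dilution in MHB with DMSO-dissolved modulators: either modulator held constant (half its MIC) with two-fold serially diluted antibiotic/EtBr, or antibiotic fixed with modulator serially diluted. Final inoculum 5 × 10^5 cfu/mL, 37 °C, 72 h, MTT read-out. Modulation factor quantifies shift in antibiotic/EtBr MIC; FICI assesses combination effect.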
# [3] = tested on: Mycolicibacterium smegmatis MC2 155; assay: Inhibition of Multidrug resistance efflux pump in Mycobacterium smegmatis mc2 155 assessed as modulation of isoniazid-mediated antibacterial activity measuring ratio of isoniazid MIC to isoniazid and compound MIC at 2 mg/L after 72 hrs by MTT assay; method in brief: as §1
# [4] = tested on: Mycolicibacterium smegmatis MC2 155; assay: Inhibition of Multidrug resistance efflux pump in Mycobacterium smegmatis mc2 155 assessed as modulation of rifampicin-mediated antibacterial activity measuring ratio of rifampicin MIC to rifampicin and compound MIC at 2 mg/L after 72 hrs by MTT assay; method in brief: as §1
# [5] = tested on: Mycolicibacterium smegmatis MC2 155; assay: Inhibition of Multidrug resistance efflux pump in Mycobacterium smegmatis mc2 155 assessed as modulation of EtBr-mediated antibacterial activity measuring ratio of EtBr MIC to EtBr and compound MIC at 64 mg/L after 72 hrs by MTT assay; method in brief: as §1
# [6] = tested on: Mycolicibacterium smegmatis MC2 155; assay: Inhibition of Multidrug resistance efflux pump in Mycobacterium smegmatis mc2 155 assessed as modulation of isoniazid-mediated antibacterial activity measuring ratio of isoniazid MIC to isoniazid and compound MIC at 64 mg/L after 72 hrs by MTT assay; method in brief: as §1
# [7] = tested on: Mycolicibacterium smegmatis MC2 155; assay: Inhibition of Multidrug resistance efflux pump in Mycobacterium smegmatis mc2 155 assessed as modulation of ciprofloxacin-mediated antibacterial activity measuring ratio of ciprofloxacin MIC to ciprofloxacin and compound MIC at 64 mg/L after 72 hrs by MTT assay; method in brief: as §1
# [8] = tested on: Mycolicibacterium smegmatis MC2 155; assay: Inhibition of Multidrug resistance efflux pump in Mycobacterium smegmatis mc2 155 assessed as modulation of ethambutol-mediated antibacterial activity measuring ratio of ethambutol MIC to ethambutol and compound MIC at 64 mg/L after 72 hrs by MTT assay; method in brief: as §1
# [9] = tested on: Mycolicibacterium smegmatis MC2 155; assay: Inhibition of Multidrug resistance efflux pump in Mycobacterium smegmatis mc2 155 assessed as modulation of rifampicin-mediated antibacterial activity measuring ratio of rifampicin MIC to rifampicin and compound MIC at 64 mg/L after 72 hrs by MTT assay; method in brief: as §1
# [10] = tested on: Mycolicibacterium smegmatis MC2 155; assay: Inhibition of Multidrug resistance efflux pump in Mycobacterium smegmatis mc2 155 assessed as modulation of EtBr-mediated antibacterial activity measuring fractional inhibitory concentration index at 64 mg/L after 72 hrs by MTT assay; method in brief: as §1
# [11] = tested on: Mycolicibacterium smegmatis MC2 155; assay: Inhibition of Multidrug resistance efflux pump in Mycobacterium smegmatis mc2 155 assessed as modulation of rifampicin-mediated antibacterial activity measuring fractional inhibitory concentration index at 64 mg/L after 72 hrs by MTT assay; method in brief: as §1
# [12] = tested on: Mycolicibacterium smegmatis MC2 155; assay: Inhibition of Multidrug resistance efflux pump in Mycobacterium smegmatis mc2 155 assessed as EtBr accumulation measuring relative fluorescence at half the MIC measured for 60 mins by spectrophotometry relative to control
# Method in brief: (§2)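 Overnight 7H9/ADC culture (37 °C, 100 rpm) centrifuged and resuspended in PBS with 0.05% Tween 80 to OD600 0.4. Cells mixed 1:1 with test solutions containing 0.5 mg/L EtBr and 0.4% glucose, compounds from MIC down to 1/16 MIC. Fluorescence (ex 531/em 590 nm) read every 50 s at 37 °C for 60 min; repeated at least three times.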
# [13] = tested on: Mycolicibacterium smegmatis MC2 155; assay: Inhibition of Multidrug resistance efflux pump in Mycobacterium smegmatis mc2 155 assessed as EtBr accumulation measuring relative fluorescence at MIC measured for 60 mins by spectrophotometry relative to control; method in brief: as §2
# [14] = tested on: Mycolicibacterium smegmatis MC2 155; assay: Inhibition of Multidrug resistance efflux pump in Mycobacterium smegmatis mc2 155 assessed as EtBr accumulation measuring relative fluorescence at 1/4 of MIC measured for 60 mins by spectrophotometry relative to control; method in brief: as §2
# [15] = tested on: Mycolicibacterium smegmatis MC2 155; assay: Inhibition of Multidrug resistance efflux pump in Mycobacterium smegmatis mc2 155 assessed as EtBr accumulation measuring relative fluorescence at lower MIC measured for 60 mins by spectrophotometry relative to control; method in brief: as §2
# [16] = tested on: Mycolicibacterium smegmatis MC2 155; assay: Inhibition of Multidrug resistance efflux pump in Mycobacterium smegmatis mc2 155 assessed as EtBr accumulation measuring relative fluorescence at 1/8 of MIC measured for 60 mins by spectrophotometry relative to control; method in brief: as §2
# [17] = tested on: Mycolicibacterium smegmatis MC2 155; assay: Inhibition of Multidrug resistance efflux pump in Mycobacterium smegmatis mc2 155 assessed as inhibition of EtBr efflux measuring normalized fluorescence at half the MIC measured for 60 mins by spectrophotometry relative to control
# [18] = tested on: Mycolicibacterium smegmatis MC2 155; assay: Inhibition of Multidrug resistance efflux pump in Mycobacterium smegmatis mc2 155 assessed as inhibition of EtBr efflux measuring relative fluorescence at 1/8 of MIC measured for 60 mins by spectrophotometry relative to control
# [19] = tested on: Mycolicibacterium smegmatis MC2 155; assay: Inhibition of Multidrug resistance efflux pump in Mycobacterium smegmatis mc2 155 assessed as inhibition of EtBr efflux measuring relative fluorescence at lower MIC measured for 60 mins by spectrophotometry relative to control
# [20] = tested on: Mycolicibacterium smegmatis MC2 155; assay: Inhibition of Multidrug resistance efflux pump in Mycobacterium smegmatis mc2 155 assessed as modulation of EtBr-mediated antibacterial activity measuring reduction in MIC at 1/2 of MIC after 72 hrs by MTT assay relative to control; method in brief: as §1
# [21] = tested on: Mycolicibacterium smegmatis MC2 155; assay: Inhibition of Multidrug resistance efflux pump in Mycobacterium smegmatis mc2 155 assessed as modulation of rifampicin-mediated antibacterial activity measuring reduction in MIC at 1/2 of MIC after 72 hrs by MTT assay relative to control; method in brief: as §1
# [22] = tested on: Mycolicibacterium smegmatis MC2 155; assay: Inhibition of Multidrug resistance efflux pump in Mycobacterium smegmatis mc2 155 assessed as modulation of ethambutol-mediated antibacterial activity measuring reduction in MIC at 1/2 of MIC after 72 hrs by MTT assay relative to control; method in brief: as §1
smiles,measurement,setting,value
CO[C@H]1/C=C/O[C@@]2(C)Oc3c(C)c(O)c4c(O)c(c(/C=N/N5CCN(C)CC5)c(O)c4c3C2=O)NC(=O)/C(C)=C\C=C\[C@H](C)[C@H](O)[C@@H](C)[C@@H](O)[C@@H](C)[C@H](OC(C)=O)[C@@H]1C [RIFAMPIN],MIC,[1],32 µg/mL
O=C(O)c1cn(C2CC2)c2cc(N3CCNCC3)c(F)cc2c1=O [CIPROFLOXACIN],MIC,[1],0.125 µg/mL
CCCCC/C=C\C/C=C\CCCCCCCC(=O)O [LINOLEIC ACID],MIC,[1],4 µg/mL
same,Ratio,[2],2
same,Ratio,[3],1
same,Ratio,[4],2
N#CC(C#N)=NNc1cccc(Cl)c1 [CARBONYL CYANIDE M-CHLOROPHENYLHYDRAZONE],MIC,[1],32 µg/mL
CCCCCCCCCCCCCCCCCC(=O)O [STEARIC ACID],MIC,[1],≥ 128 µg/mL
same,Ratio,[5],1
same,Ratio,[6],0.5
O=C(/C=C/C=C/c1ccccc1)CCc1ccccc1,MIC,[1],≥ 128 µg/mL
same,Ratio,[5],4
same,Ratio,[7],1
same,Ratio,[8],1
same,Ratio,[6],1
same,Ratio,[9],4
same,fractional inhibitory concentration index (FICI),[10],0.27
same,fractional inhibitory concentration index (FICI),[11],0.28
same,RFU,[12],19400
same,inhibition,[13],Active
same,inhibition,[14],Active
same,inhibition,[15],Dose-dependent effect
same,inhibition,[16],Active
same,normalized EtBr fluorescence relative to control,[17],0.806
same,inhibition,[18],Active
same,inhibition,[19],Dose-dependent effect
same,fold change (FC),[20],4
same,fold change (FC),[21],4
NNC(=O)c1ccncc1 [ISONIAZID],MIC,[1],4 µg/mL
O=C1C[C@@H](c2ccccc2)Oc2cc(O)cc(O)c21 [PINOCEMBRIN],MIC,[1],128 µg/mL
same,Ratio,[5],4
same,Ratio,[7],1
same,Ratio,[8],2
same,Ratio,[6],1
same,Ratio,[9],2
same,fractional inhibitory concentration index (FICI),[10],0.5
same,fractional inhibitory concentration index (FICI),[11],1.5
same,RFU,[12],11200
same,normalized EtBr fluorescence relative to control,[17],0.765
same,fold change (FC),[20],4
same,fold change (FC),[22],2
